Assays:
[1] = biological target: T1, labeled rabbit muscle actin (Oryctolagus cuniculus, UniProt P68135); experiment: In vitro actin polymerization assay; assay type: biochemical; conditions: 5 μM; for actin polymerization curve, RFU reached (lowest point/plateau): CTRL about 37,000 RFU
Method in brief: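 Labeled rabbit muscle actin incubated with test compound (5 μM) using a commercial polymerization kit. DMSO as negative control; latrunculin A and cytochalasin B (5 μM) as reference agents. Filament assembly followed by fluorescence (ex/em 365/410 nm) in kinetic mode for 1 h at room temperature; curves representative of three separate tests.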

[2] = biological target: T1, labeled rabbit muscle actin; experiment: In vitro actin depolymerization assay; assay type: biochemical; conditions: 5 μM, added after 1 h polymerization
Method in brief: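 Labeled rabbit muscle actin first polymerized for 1 h under polymerization-assay conditions. Test compound (5 μM) then added, and fluorescence (ex/em 365/410 nm) monitored kinetically for another hour at room temperature. DMSO vehicle; latrunculin A and cytochalasin B (5 μM) as controls; three separate tests.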

MCF‐10A cells = experiment: MTT assay, cytotoxicity on normal cells; assay type: cell-based, human; conditions: 72 h
Method in brief: (§1)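 Cells seeded in 48-well plates and serum-starved. They were then exposed for 72 h to test compound dissolved in DMSO over 0.1–200 μM, with viability read by MTT. IC50 calculated from concentration–response data; experiments in triplicate, reported as mean ± SD.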

MCF‐7 cells [3] = experiment: MTT assay; assay type: cell-based, human
Method in brief: as §1

MDA‐MB‐231 cells = experiment: MTT assay; assay type: cell-based, human
Method in brief: as §1

[4] = system: Escherichia coli (ATCC 25922); experiment: MIC determination, broth dilution; assay type: cell-based; conditions: E. coli ATCC 25922, broth dilution, 37 °C 18 h
Method in brief: (§2)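 Broth dilution per CLSI. Overnight LB cultures diluted to 4000 CFU/mL in 96-well plates, then exposed to test compound at 1, 5, 10, 20, 50 or 100 μg/mL for 18 h at 37 °C. Growth read at 600 nm against DMSO-vehicle growth control; compound-only sterility control; ampicillin as strain-sensitivity control. MIC: lowest concentration inhibiting visible growth; MBC: lowest fully bactericidal concentration. Five experiments, each in triplicate.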

[5] = system: Staphylococcus aureus (ATCC 23235); experiment: MIC determination, broth dilution; assay type: cell-based; conditions: S. aureus ATCC 23235, broth dilution, 37 °C 18 h
Method in brief: as §2

[6] = system: Enterococcus faecalis (ATCC 19433); experiment: MIC determination, broth dilution; assay type: cell-based; conditions: E. faecalis ATCC 19433, broth dilution, 37 °C 18 h
Method in brief: as §2

[7] = system: Gram‐positive and Gram‐negative bacteria (E. coli, S. aureus, E. faecalis); experiment: MBC determination and ampicillin control, broth dilution, all strains; assay type: cell-based; conditions: all strains used, standard antibiotic control
Method in brief: as §2

MCF‐7 cells [8] = experiment: TUNEL assay; assay type: cell-based, human; conditions: MCF‐7, 24 h, at IC50 value
recombinant human topo I = biological target: T2, recombinant human topo I (Homo sapiens, UniProt P11387); experiment: Human topoisomerase I relaxation assay; assay type: biochemical; conditions: 1 μM, supercoiled pHOT1 substrate
T2 sequence (P11387 1-765): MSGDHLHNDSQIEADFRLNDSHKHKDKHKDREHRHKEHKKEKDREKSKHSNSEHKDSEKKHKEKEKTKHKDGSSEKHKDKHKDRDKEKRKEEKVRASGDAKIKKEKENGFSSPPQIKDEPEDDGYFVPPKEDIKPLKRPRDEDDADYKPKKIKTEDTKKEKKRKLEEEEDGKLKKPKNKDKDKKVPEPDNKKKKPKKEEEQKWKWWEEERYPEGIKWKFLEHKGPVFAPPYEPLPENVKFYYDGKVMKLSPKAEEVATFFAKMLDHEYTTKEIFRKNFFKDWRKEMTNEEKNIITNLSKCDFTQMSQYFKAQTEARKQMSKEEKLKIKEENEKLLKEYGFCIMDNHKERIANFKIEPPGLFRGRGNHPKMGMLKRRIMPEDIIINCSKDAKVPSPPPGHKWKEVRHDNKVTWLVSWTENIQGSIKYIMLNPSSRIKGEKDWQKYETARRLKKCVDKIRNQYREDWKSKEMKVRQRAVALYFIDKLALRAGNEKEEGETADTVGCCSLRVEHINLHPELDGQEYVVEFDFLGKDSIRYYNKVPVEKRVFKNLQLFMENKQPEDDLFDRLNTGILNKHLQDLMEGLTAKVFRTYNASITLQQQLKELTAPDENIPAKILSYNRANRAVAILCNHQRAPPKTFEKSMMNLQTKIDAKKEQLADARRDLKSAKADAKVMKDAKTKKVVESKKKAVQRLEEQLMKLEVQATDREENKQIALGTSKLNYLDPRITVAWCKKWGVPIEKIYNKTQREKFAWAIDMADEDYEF
Method in brief: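 Supercoiled pHOT1 (0.25 μg) relaxed by 2 U recombinant human topo I, without or with test compound at 1 μM; DMSO vehicle control; relaxed-DNA marker run alongside. Products separated on 1% agarose in 1X TAE without ethidium bromide and visualized on a UV transilluminator.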

human topoisomerase II = human topoisomerase II (Homo sapiens, UniProt P11388); experiment: Human topoisomerase II decatenation assay; assay type: biochemical; conditions: kDNA substrate
Sequence of human topoisomerase II (P11388 whole entry): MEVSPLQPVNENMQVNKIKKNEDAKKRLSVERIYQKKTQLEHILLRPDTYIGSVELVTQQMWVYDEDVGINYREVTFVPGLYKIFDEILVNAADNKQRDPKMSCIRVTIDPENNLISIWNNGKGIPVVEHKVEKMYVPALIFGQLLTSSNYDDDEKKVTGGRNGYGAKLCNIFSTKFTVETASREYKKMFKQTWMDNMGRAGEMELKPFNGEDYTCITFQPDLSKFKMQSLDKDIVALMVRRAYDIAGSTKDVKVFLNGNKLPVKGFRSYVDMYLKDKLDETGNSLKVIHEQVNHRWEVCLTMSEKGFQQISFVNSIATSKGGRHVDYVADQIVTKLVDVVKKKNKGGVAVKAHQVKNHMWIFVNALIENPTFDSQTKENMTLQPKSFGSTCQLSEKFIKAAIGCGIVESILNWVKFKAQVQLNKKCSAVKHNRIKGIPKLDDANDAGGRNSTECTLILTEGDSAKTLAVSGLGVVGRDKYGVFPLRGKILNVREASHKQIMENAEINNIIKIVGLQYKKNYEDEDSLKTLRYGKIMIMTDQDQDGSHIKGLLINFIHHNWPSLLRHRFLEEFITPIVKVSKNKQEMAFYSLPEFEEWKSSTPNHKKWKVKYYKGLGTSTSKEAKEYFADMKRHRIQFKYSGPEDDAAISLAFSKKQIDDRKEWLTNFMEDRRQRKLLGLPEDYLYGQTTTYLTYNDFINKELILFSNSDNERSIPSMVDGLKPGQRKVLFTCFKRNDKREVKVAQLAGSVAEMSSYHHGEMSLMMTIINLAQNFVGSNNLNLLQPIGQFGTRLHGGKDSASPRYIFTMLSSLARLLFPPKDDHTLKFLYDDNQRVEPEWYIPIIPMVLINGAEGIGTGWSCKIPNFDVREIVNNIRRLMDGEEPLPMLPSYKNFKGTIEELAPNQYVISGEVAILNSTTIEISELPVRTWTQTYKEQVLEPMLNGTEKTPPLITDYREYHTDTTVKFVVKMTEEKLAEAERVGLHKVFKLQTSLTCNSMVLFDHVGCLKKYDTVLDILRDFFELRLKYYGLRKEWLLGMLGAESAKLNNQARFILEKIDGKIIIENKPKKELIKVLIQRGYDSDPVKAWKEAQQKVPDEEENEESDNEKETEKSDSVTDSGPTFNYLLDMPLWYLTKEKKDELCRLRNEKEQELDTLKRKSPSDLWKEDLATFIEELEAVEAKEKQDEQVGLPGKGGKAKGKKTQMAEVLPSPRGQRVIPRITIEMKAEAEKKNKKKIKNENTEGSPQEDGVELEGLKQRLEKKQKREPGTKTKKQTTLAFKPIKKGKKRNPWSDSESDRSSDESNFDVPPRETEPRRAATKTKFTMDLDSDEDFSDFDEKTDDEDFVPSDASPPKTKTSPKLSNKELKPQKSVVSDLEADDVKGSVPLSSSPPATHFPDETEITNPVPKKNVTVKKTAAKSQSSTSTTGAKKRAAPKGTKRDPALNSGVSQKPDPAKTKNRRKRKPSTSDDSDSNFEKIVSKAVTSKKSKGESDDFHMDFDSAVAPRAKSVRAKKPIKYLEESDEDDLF
Method in brief: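 Decatenation of kinetoplast DNA (0.3 μg) by 3 U human topo II, with test compound at 1 or 10 μM or DMSO vehicle; linear and decatenated kDNA markers included. Gel: 1% agarose in 1X TAE with ethidium bromide (0.5 μg/ml), UV transilluminator read-out.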

MCF‐7 cells [9] = experiment: Immunofluorescence analysis of β‐actin; assay type: cell-based, human; conditions: MCF‐7, 24 h, IC50 value / 5 μM
[10] = MCF‐10A normal mammary epithelium, MTT

Row | Compound | effect on actin polymerization [1] | actin polymerization curve, RFU reached (lowest point/plateau) [1] | effect on actin depolymerization [2] | IC50 (MCF‐10A cells; [10]) | IC50 (MCF‐7 cells [3]; MCF‐7, MTT, 72 h) | IC50 (MDA‐MB‐231 cells; MDA‐MB‐231, MTT, 72 h) | MIC [4] | MIC [5] | MIC [6] | further results
1 | C=C1[C@@H](C)[C@H]2[C@H](Cc3ccccc3)NC(=O)[C@]23OC(=O)/C=C/[C@H](O)CCC[C@@H](C)C/C=C/[C@H]3[C@@H]1O [CB, cytochalasin B, reference compound] | totally impeded the actin polymerization | approximately 20,000 RFU | no relevant changes in RFU | – | – | – | – | – | – | actin depolymerization curve, RFU reached ([2]; initial value 28,000 RFU): about 28,000 RFU
2 | N.N.[Cl][Pt][Cl] [Cisplatin, reference compound] | – | – | – | 81.3 ± 0.6 µM | 35.8 ± 0.7 µM | 28.7 ± 0.4 µM | – | – | – | –
3 | COC(Cn1ccn(C)[c]1=[Ag-2][I])c1ccccc1 (stereo not shown) [Compound 3, [N‐methyl,N’‐(2‐metoxy‐2‐phenyl)ethyl‐imidazole‐2‐ylidenesilver(I)] iodide] | – | – | – | > 200 µM | 31.8 ± 0.8 µM | 52.6 ± 0.3 µM | 5 µg/mL | 5 µg/mL | 10 µg/mL | –
4 | C/C1=C/C(=O)O[C@@H]2C[C@@H](CC[C@H](C)/C=C\C=C\CC1)O[C@@](O)([C@@H]1CSC(=O)N1)C2 [Latrunculin A, reference compound] | totally impeded the actin polymerization | – | actin depolymerization has occurred | – | – | – | – | – | – | IC50 (MCF‐10A cells; Homo sapiens, MCF-10A): 0.045 µM; IC50 (MCF‐7 cells [3]; Homo sapiens, MCF7, 72 h): 0.14 µM; IC50 (MDA‐MB‐231 cells; Homo sapiens, MDA-MB-231, 72 h): 0.024 µM
5 | CC1(C)S[C@@H]2[C@H](NC(=O)[C@H](N)c3ccccc3)C(=O)N2[C@H]1C(=O)O [ampicillin, Ampicillin] | – | – | – | – | – | – | – | – | – | strain sensibility to ampicillin [7]: ampicillin‐sensible
6 | [4,5‐dichloro‐[(N‐methyl‐N’(2‐hydroxy‐2‐phenyl‐ethyl)imidazole‐2‐ylidene]silver(I)] acetate [Compound 6] | inhibitory activity on the polymerization of G‐actin, higher than that of CB | approximately 13,000 RFU | able to act as a depolymerization inducer | > 200 µM | 13.2 ± 0.3 µM | 38.1 ± 0.8 µM | 10 µg/mL | 5 µg/mL | 10 µg/mL | time to reach the lowest point of the polymerization curve [1]: around 12 minutes; apoptosis (green nuclear fluorescence, DNA fragmentation) (MCF‐7 cells [8]): induced apoptosis; inhibition of hTopo I activity (recombinant human topo I): total inhibition of the enzyme activity; inhibition of hTopo II activity (human topoisomerase II; 1 μM): did not produce the enzyme inhibition; inhibition of hTopo II activity (human topoisomerase II; 10 μM): totally inhibit the hTopo II activity; actin cytoskeleton organization / cell morphology (MCF‐7 cells [9]): caused comparable disorganization of this structure

From article PMC9804882 (Chemmedchem, 2022)
